Source: ChEMBL document CHEMBL4052786, “The hydrolytic susceptibility of prochelator BSIH in aqueous solutions” (Bioorg Med Chem Lett, 2017)
The source made the active and inactive calls. The rule behind the calls is not given here.

Key:
[1] = system: ARPE-19; test: Cytoprotective activity against H2O2-induced toxicity in human ARPE19 cells pretreated for 5 hrs followed by H2O2 addition after 19 hrs by CellTiter-blue assay; type: functional, cell-based
How it was run: (§1)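 ARPE-19 human retinal pigment epithelial cells pre-incubated 5 h with a range of compound concentrations, then given H2O2 at 200 μM. Viability read 19 h after peroxide addition by CellTiter Blue. Expressed as percent of untreated control (100%).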

[2] = Drug level treated with BSIH in DMSO assessed as metabolite formation at 100 uM at pH 7.4 after overnight incubation in presence of H2O2 by UV-vis spectrometric analysis
[3] = system: ARPE-19; test: Cytotoxicity against human ARPE19 cells assessed as reduction in cell viability at 100 uM after 72 hrs by CellTiter-blue assay relative to control; type: cell-based; settings: arpe-19, 72 h
How it was run: (§2)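 Inherent toxicity tested on ARPE-19 cells. Compounds at concentrations up to 100 μM for 72 h. Viability read by CellTiter Blue assay.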

[4] = Stability of the compound in minimal essential medium assessed as compound hydrolysis at 100 uM at pH 7.4 after 24 hrs by UV-Vis spectrophotometric analysis
How it was run: (§3)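 Compound at 100 μM dissolved in PBS pH 7.4 or in minimal essential medium. UV-Vis spectra of freshly prepared and 24-h aged solutions kept at ambient temperature were compared.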

[5] = Stability of the compound in aqueous solvent at 500 uM after 24 hrs in presence of H2O2 by 1H-NMR spectroscopic analysis; type: physicochemical; settings: buffer
[6] = Drug metabolism in RPMI media assessed as equilibrium hydrolysis constant at 100 uM; type: physicochemical
[7] = Stability of the compound in minimal essential medium assessed as compound hydrolysis at 100 uM within 24 hrs by UV-Vis spectrophotometric analysis
[8] = Half-life in RPMI media at 100 uM; type: physicochemical
[9] = Stability of the compound in phosphate buffered saline at pH 7.4 assessed as compound hydrolysis at 100 uM after 24 hrs by UV-Vis spectrophotometric analysis; type: physicochemical; settings: buffer, pH 7.4, 24 h; how it was run: as §3
[10] = system: ARPE-19; test: Cytoprotective activity against H2O2-induced toxicity in human ARPE19 cells up to 100 uM pretreated for 5 hrs followed by H2O2 addition after 19 hrs by CellTiter-blue assay; type: functional, cell-based; how it was run: as §1
[11] = Drug level treated with BSIH assessed as metabolite formation at 500 uM after 24 hrs in presence of H2O2 by 1H-NMR spectroscopic analysis
[12] = system: ARPE-19; test: Cytotoxicity against human ARPE19 cells assessed as reduction in cell viability up to 100 uM after 72 hrs by CellTiter-blue assay; type: cell-based; settings: arpe-19, 72 h; how it was run: as §2
[13] = Stability of the compound in phosphate buffered saline assessed as parent compound remaining at 100 uM at pH 7.4 after 20 mins by UV-vis spectrophotometric analysis; type: physicochemical; settings: read-out: Stability
[14] = Stability of the compound in phosphate buffered saline assessed as parent compound remaining at 500 uM at pH 7.4 after 20 mins by UV-vis spectrophotometric analysis; type: physicochemical; settings: read-out: Stability
[15] = Stability of the compound in phosphate buffered saline at pH 7.4 assessed as compound hydrolysis at 100 uM up to 24 hrs by UV-Vis spectrophotometric analysis; type: physicochemical; settings: buffer, pH 7.4, 24 h; how it was run: as §3
[16] = Stability of the compound in phosphate buffered saline at pH 7.4 assessed as compound hydrolysis at 100 uM within 20 mins by UV-Vis spectrophotometric analysis; type: physicochemical; settings: buffer, pH 7.4, 20 min
[17] = Stability of the compound in Britton-Robinson buffer at pH 12 assessed as parent compound remaining at 100 uM by UV-vis spectrometric analysis; type: physicochemical; settings: read-out: Stability
[18] = Drug metabolism in D2O/5% DMSO-d6 assessed as formation of hydrazone proton at 500 uM after 1 hr by 1H-NMR spectroscopic analysis; type: physicochemical
[19] = Drug metabolism in DMSO-d6 assessed as formation of hydrazone proton at 10 mM by 1H-NMR spectroscopic analysis; type: physicochemical; settings: 10000 µM
[20] = Stability of the compound in minimal essential medium assessed as compound hydrolysis at 100 uM at pH 7.4 within 20 mins by UV-Vis spectrophotometric analysis
[21] = Stability of the compound in Britton-Robinson buffer at pH 6 assessed as parent compound remaining at 100 uM by UV-vis spectrometric analysis; type: physicochemical; settings: read-out: Stability
[22] = Stability of the compound in Britton-Robinson buffer at pH 2 assessed as parent compound remaining at 100 uM by UV-vis spectrometric analysis; type: physicochemical; settings: read-out: Stability
[23] = Stability of the compound in Britton-Robinson buffer at pH 4 assessed as parent compound remaining at 100 uM by UV-vis spectrometric analysis; type: physicochemical; settings: read-out: Stability
[24] = Drug metabolism in phosphate buffered saline at pH 7.4 assessed as equilibrium hydrolysis constant measured at 1 min interval for 20 mins by UV-vis spectrophotometric method; type: physicochemical; settings: buffer, pH 7.4, 20 min
[25] = Drug metabolism in DMSO-d6 assessed as formation of pinacol boronic ester form of BSIH at 10 mM by 1H-NMR spectroscopic analysis; type: physicochemical; settings: 10000 µM
[26] = Stability of the compound in Britton-Robinson buffer at pH 10 assessed as parent compound remaining at 100 uM by UV-vis spectrometric analysis; type: physicochemical; settings: read-out: Stability
[27] = Stability of the compound in aqueous solvent assessed as parent compound remaining at 100 uM after 24 hrs in presence of H2O2 by 1H-NMR spectrometric method; type: physicochemical; settings: aqueous solvent with H2O2; read-out: Stability
[28] = Drug metabolism in phosphate buffered saline at pH 7.4 assessed as formation of SIH by measuring elution time at 100 uM after 24 hrs in presence of H2O2 by LC-MS analysis; type: physicochemical; settings: buffer, pH 7.4, 24 h
[29] = Drug metabolism in phosphate buffered saline at pH 7.4 assessed as formation of isoniazid by measuring elution time at 100 uM after 24 hrs in presence of H2O2 by LC-MS analysis; type: physicochemical; settings: buffer, pH 7.4, 24 h
[30] = Drug metabolism in D2O/5% DMSO-d6 assessed as pinacol dissociation by measuring formation of boronic acid form of BASIH at 500 uM after 1 hr by 1H-NMR spectroscopic analysis; type: physicochemical
[31] = Drug metabolism in phosphate buffered saline at pH 7.4 assessed as formation of salicylaldehyde by measuring retention time at 100 uM after 24 hrs in presence of H2O2 by LC-MS analysis; type: physicochemical; settings: buffer, pH 7.4, 24 h
[32] = Stability of the compound in D2O/5% DMSO-d6 assessed as parent compound remaining at 500 uM after 1 hr by 1H-NMR spectroscopic analysis; type: physicochemical; settings: read-out: Stability
[33] = Stability of the compound in minimal essential medium assessed as compound hydrolysis at 100 uM at pH 7.4 up to 24 hrs by UV-Vis spectrophotometric analysis; how it was run: as §3
[34] = Stability of the compound in Britton-Robinson buffer at pH 8 assessed as parent compound remaining at 100 uM by UV-vis spectrometric analysis; type: physicochemical; settings: read-out: Stability
[35] = Drug metabolism in D2O/5% DMSO-d6 assessed as formation of aldehyde proton of salicylaldehyde at 500 uM after 1 hr by 1H-NMR spectroscopic analysis; type: physicochemical

O=C(N/N=C/c1ccccc1O)c1ccncc1 [SALINAZID]
Activity [1]: Dose-dependent effect | Drug metabolism [2]: Metabolite detected | Activity [3]: 30% | Stability [4]: Unstable | Stability [5]: Stable | K [6]: 5 ×10⁻⁴ M | Stability [7]: Unstable | half-life at 100 µM [8]: 2.7 h | Stability [9]: Stable

NNC(=O)c1ccncc1 [ISONIAZID]
Activity [10]: inactive | Drug metabolism [11]: Metabolite detected | Activity [12]: Non-Toxic

O=Cc1ccccc1O [SALICYLADEHYDE]
Activity [1]: Dose-dependent effect | Drug metabolism [11]: Metabolite detected | Activity [12]: Non-Toxic

O=C(N/N=C/c1ccccc1B(O)O)c1ccncc1
remaining at 20 min, 100 µM [13]: 68% | remaining at 20 min, 500 µM [14]: 84% | Stability [15]: Stable | Stability [16]: Unstable

O=Cc1ccccc1B(O)O
Activity [1]: Dose-dependent effect | Activity [12]: Non-Toxic

CC1(C)OB(c2ccccc2/C=N/NC(=O)c2ccncc2)OC1(C)C
remaining at 100 µM [17]: 50% | Drug metabolism [18]: Metabolite_Notdetected | Activity [1]: Dose-dependent effect | Drug metabolism [19]: 8.79 ppm | Stability [20]: Unstable | remaining at 100 µM [21]: 36% | remaining at 100 µM [22]: 9% | remaining at 100 µM [23]: 26% | K [24]: 1.5 ×10⁻⁵ M | Drug metabolism [25]: 1.34 ppm | remaining at 100 µM [26]: 67% | Stability [15]: Stable | remaining at 24 h, 100 µM [27]: 25% | Time [28]: 13 min | Stability [16]: Unstable | Time [29]: 2 min | Drug metabolism [30]: 1.03 ppm | Retention_time [31]: 12 min | remaining at 1 h, 500 µM [32]: 80% | Activity [12]: Non-Toxic | Stability [33]: Stable | remaining at 100 µM [34]: 65% | Drug metabolism [35]: 9.9 ppm
